# Bioassay records: PubChem BioAssay, several laboratories
# A selection: hits, their analogues and other compounds. The true share with any hit is near 3.3%.
# ATG4B inhibitor = ATG4B (human) cysteine protease inhibition; Q9Y4P1; ATG4B cleavage of LC3-PLA2, NBD-HPC fluorescence, 1 h; inhibition, % at 8.33 µM; 340,000 tested, 0.51% active; AID 504462; in the data active = inhibition above about 40%
# Arrestin-AP2 inh = inhibitors of human beta-arrestin and AP2 interaction; 340,000 tested, 0.31% active; FITC-arrestin peptide / GST-AP2 beads, flow cytometry; AP2 beta2 appendage carries R879A mutation; inhibition, % at 10 µM; AID 504490;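 active = inhibition above a set limit, near 3 SD of compounds lacking own fluorescence, cut at about 54% in these data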;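 also: plate controls were DMSO wells for no effect and 5 µM unlabelled arrestin peptide for full effect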
#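 Assay system: GST-AP2 R879A bound to glutathione beads, E. coli-expressed; Medium: PBS with 0.05% Tween 20 and 0.1% BSA; Also added: fluorescein-tagged arrestin peptide at 50 nM final; Timing: 12 min plus 1 h, RT; Measured by: flow cytometry, FL1 (488/535 nm); Evaluation: percent drop in bead-associated FITC signal.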
# Granule exo inh = lytic granule exocytosis inhibition | TALL-104 LAMP-1 surface exposure, flow cytometry; cells stimulated with thapsigargin and PMA | inhibition, % at 10 µM | 360,000 tested, 0.66% active | AID 651702;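 active = inhibition above about 55%, limit read from the data; inconclusive = no clear call, values can overlap the other calls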
# ABCB6 inh MLPCN = human ABCB6 transporter inhibition; Q9NP58; K562-ABCB6 porphyrin accumulation, flow cytometry, 1 h; active compounds read low; fluorescence ratio to DMSO, % at 10 µM; 360,000 tested, 0.19% active; AID 602162;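 active = fluorescence ratio to DMSO below 75%, the collection mean minus 3 SD; inconclusive = too few cells collected in the well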;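 also: signal is porphyrin accumulated inside mitochondria; 100% equals median channel fluorescence of DMSO control wells; lower ratio means ABCB6 inhibition with less porphyrin fluorescence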
# CendR NRP1 mod = NRP-1/CendR interaction modulation; O14786; FAM-RPARPAR peptide binding to NRP-1, fluorescence polarization; inhibition, % at 25 µM; 360,000 tested, 0.85% active;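 active = inhibition or corrected inhibition above about 18%, plus a signal ratio from 0.5 to 1.5, limit read from the data, passing the limit was not always enough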
# Target sequence (O14786 whole entry, looked up): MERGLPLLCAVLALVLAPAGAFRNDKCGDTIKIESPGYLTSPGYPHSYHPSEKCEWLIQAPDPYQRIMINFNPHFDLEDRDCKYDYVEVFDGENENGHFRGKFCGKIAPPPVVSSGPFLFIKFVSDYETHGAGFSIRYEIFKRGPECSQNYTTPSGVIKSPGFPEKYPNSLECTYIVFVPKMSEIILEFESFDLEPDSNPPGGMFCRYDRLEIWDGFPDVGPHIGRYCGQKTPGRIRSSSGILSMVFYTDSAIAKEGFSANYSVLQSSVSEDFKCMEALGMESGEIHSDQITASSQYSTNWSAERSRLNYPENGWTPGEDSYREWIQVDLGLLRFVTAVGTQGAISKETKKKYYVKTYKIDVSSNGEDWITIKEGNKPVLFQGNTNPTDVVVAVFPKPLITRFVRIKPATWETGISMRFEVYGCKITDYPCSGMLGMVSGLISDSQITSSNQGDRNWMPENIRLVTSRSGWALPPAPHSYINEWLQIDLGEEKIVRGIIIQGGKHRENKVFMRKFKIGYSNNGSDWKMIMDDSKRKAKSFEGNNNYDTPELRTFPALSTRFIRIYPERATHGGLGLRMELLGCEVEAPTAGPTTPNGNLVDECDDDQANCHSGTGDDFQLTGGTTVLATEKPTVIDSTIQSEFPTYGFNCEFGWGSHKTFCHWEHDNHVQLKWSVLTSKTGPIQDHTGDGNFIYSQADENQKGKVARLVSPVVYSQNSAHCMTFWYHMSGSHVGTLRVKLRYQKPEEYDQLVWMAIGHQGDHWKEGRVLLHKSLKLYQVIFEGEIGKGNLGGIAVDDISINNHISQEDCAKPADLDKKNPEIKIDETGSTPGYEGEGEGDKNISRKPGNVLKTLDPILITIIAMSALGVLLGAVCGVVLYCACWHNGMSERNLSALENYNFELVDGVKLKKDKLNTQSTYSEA
# Myeloid diff MLP = compounds promoting myeloid differentiation. 360,000 tested, 1% active. calls only at 10 µM. ER-HoxA9 myeloid progenitors, lysozyme-GFP differentiation, flow cytometry;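 active = normalized GFP-positive differentiation at or above the plate's own cutoff, the solvent-only control mean plus 3 SD; inconclusive = no clear call, values can overlap the other calls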;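 also: cells exposed to compound for four days before flow analysis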
# ABCB6 inh CP1 = human ABCB6 transporter inhibition | ratio response (% of DMSO), % at 10 µM | 700 tested, under 10 active | K562-ABCB6 porphyrin accumulation, flow cytometry, 1 h; active compounds read low | shares compounds with ABCB6 inh MLPCN;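 active = repeat-averaged ratio response below 75% of DMSO, the collection mean minus 3 SD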;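 also: median porphyrin fluorescence at 575 nm with 488 nm excitation from mitochondria; lower ratio means less porphyrin signal so ABCB6 inhibition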
# An asterisk follows results filed as active; i = inactive; u = inconclusive; x = no result shown.
SMILES,ATG4B inhibitor,Arrestin-AP2 inh,Granule exo inh,ABCB6 inh MLPCN,CendR NRP1 mod,Myeloid diff MLP,ABCB6 inh CP1
N#C/C(=C\c1ccc(N2CCCCC2)o1)C(N)=O,5,9,-1,99,-187,i,x
CC(=O)NCCNc1nc2cc(-c3cnn(CCC(C)C)c3)sc2c(=O)n1C,x,x,2,96,-1,i,x
O=C(CC1CCCC1)Nc1ccc(Cl)c(S(=O)(=O)N2CCOCC2)c1,0,18,1,92,9,i,x
COc1ccc(NC(=O)c2ccccc2NC(=O)CSc2ccc(C)cc2)cc1,-9,5,3,58*,-10,i,101
COc1ccc(/C=C2/C(=O)OCc3cc(OC)c(OC)cc32)cc1,-12,0,5,65*,-6,x,97
Cc1ccc2c(c1)-c1c(cnn1CC(=O)O)CO2,-5,-4,-1,101,-13,i,x
CCOc1ccc(C2Nc3ccccc3NC3=C2C(=O)CC(C)(C)C3)cc1OC (centres undefined),-4,-20,2,66*,-6,i,99
COc1ccc(CNC(=O)[C@H](C)NC(=O)C2CC(=O)N(c3ccc(OC)cc3)C2)cc1 (some centres undefined),-4,1,-2,102,6,i,x
O=[N+]([O-])c1cccc(COc2ncnc3cc([N+](=O)[O-])ccc23)c1,20,-13,1,10*,4,i,96
Cc1[nH]c(C)c(S(=O)(=O)Nc2cccc(Cl)c2C)c1C(=O)N1CCCC1,-2,0,7,93,-6,i,x
CC(C)CNC(=O)C1(C)CCN1C(=O)c1ccc(C(C)(C)C)cc1 (centres undefined),x,x,2,99,-3,i,x
Cc1nc(-c2ccccc2)sc1-c1ccn[nH]1,-4,30,-1,92,5,i,x
COCc1nnc(NC(=O)c2c(-c3c(Cl)cccc3Cl)noc2C)s1,0,-12,0,67*,20*,i,101
CC(=O)Nc1ccc(NC(=O)C2(C)Cc3c(-c4cccc(C(F)(F)F)c4)ccnc3O2)cc1 (centres undefined),x,x,-1,98,-1,i,x
CN(Cc1ccccc1)C(=O)c1ccc2c(c1)OCO2,3,17,0,99,-3,i,x
Cc1ccc(NC(=O)COC(=O)CCCC2=NS(=O)(=O)c3ccccc3N2)cc1C,-12,2,-4,10*,2,i,99
COc1ccc(NC(=O)C2CCCC2)cc1,1,-8,8,96,19,i,x
CCOC(=O)C1CCN(C(=O)c2ccc(N3CCCC3=O)cc2)CC1,-8,1,0,100,-4,i,x
CNC(=O)C(=O)Nc1cc2c3c(c1)CCC(=O)N3CCC2,3,41,-4,98,5,i,x
CCOc1ccc(C(=O)NCC(C)C)cc1,-2,9,-2,74*,11,i,100
COc1ccc(OC)c(CNC(=O)CCCc2cn(C)c3ccccc23)c1,10,14,-1,103,14,i,x
COc1ccccc1Oc1nc2c(c(=O)n(Cc3ccccc3F)c(=O)n2C)n1C,-2,2,-1,74*,14,i,98
CC1(C(=O)NS(=O)(=O)c2cccc(Cl)c2)CCN1C(=O)c1ccccc1CCc1ccccc1 (centres undefined),x,x,1,100,-6,i,x
Cc1ccnc(NS(=O)(=O)c2ccc(NC(=O)Cc3ccccc3)cc2)n1,-4,19,-1,98,-7,i,x
CCCCCC(=O)Nc1nnc(CCc2ccccc2)s1,2,-1,-7,94,9,i,x
SMILES,ATG4B inhibitor,Arrestin-AP2 inh,Granule exo inh,ABCB6 inh MLPCN,CendR NRP1 mod,Myeloid diff MLP,ABCB6 inh CP1
O=C1c2ccccc2S(=O)N1c1cccc(F)c1 (centres undefined),x,x,4,101,0,i,x
CC1(C(=O)NS(=O)(=O)c2ccc3c(c2)CCO3)CCN1C(=O)C1(c2ccc(Cl)cc2)CCC1 (centres undefined),x,x,5,87,12,i,96
COc1ccc(C2CC(=O)C=C(NCCC(C)C)C2)cc1 (centres undefined),11,2,4,98,6,i,x
N#Cc1ccc(-c2cccnc2)nc1SCC(=O)Nc1sc2c(c1C#N)CCC2,4,3,-2,99,-72,i,x
O=C(CCCCCCCC(=O)N1CCCC1)N1CCCC1,3,8,0,89,6,i,x
C/C=C/c1ccc2c(c1)O[C@H](CN(C)CC1CCOCC1)[C@@H](C)CN([C@H](C)CO)S2(=O)=O,x,x,4,101,-6,i,x
COc1ccc(C(=O)Oc2c(CN3CCOCC3)cc(Cl)c3cccnc23)cc1,-6,8,5,104,-4,x,x
COC(=O)[C@]12CCCCC=C1N(Cc1ccc(Cl)cc1Cl)C(=O)[C@H](CC(=O)NCc1ccc(C)o1)C2,x,x,-1,100,-1,i,x
O=C(N/N=C/c1ccc([N+](=O)[O-])s1)c1ccccc1,-5,-2,44,104,-27,i,x
CCC(C)(C#CCN1CCCCC1)OCCC#N (centres undefined),-9,7,-3,90,3,i,x
Cc1nn(-c2ccccc2)c(N)c1Sc1ccccc1[N+](=O)[O-],-2,7,-2,46*,9,i,102
COc1ccc(S(=O)(=O)n2ccc(-c3ccc(OCCN(C)c4ccccn4)cc3)n2)cc1,-15,-5,2,73*,-2,i,100
Cc1ccc(NC(=O)CN(C)C(=O)CSc2nnc(C)s2)cc1,-8,8,26,105,9,i,x
CCC(C)NC(=O)Cn1c(=O)n(-c2ccccc2)c(=O)c2ccc(C(=O)NCc3ccco3)cc21 (centres undefined),-6,3,-1,90,1,i,x
CC1=CC(=C2C(=O)c3ccccc3C2=O)C=C(C)N1Cc1ccco1,-23,8,-4,66*,-21,i,103
O=C1C=C(c2ccc(OC(F)(F)F)cc2)C[C@@H](c2ccc(Cl)cc2)C1,-3,8,1,74*,7,i,98
O=c1[nH]cnc2c1sc(=S)n2-c1ccccc1,0,2,3,65*,-1,i,100
COc1ccc(CNC(=O)CSc2nnc(C)s2)cc1,-6,3,1,74*,-2,i,97
